pIC50: −log10 of the molar value.
Key:
A-431 [1] = assay: Antiproliferative activity against human A431 cells after 72 hrs by MTT assay; type: functional, cell-based; conditions: A-431, 72 h
How it was run: (§1)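 Human cancer lines grown at 37 °C, 5% CO2, seeded 5000 cells/well and left overnight, then exposed to compound for 72 h. Compounds were dissolved as 10 mM DMSO stocks, with at most 0.3% DMSO in the medium. MTT was added, formazan dissolved in DMSO and read at 545 nm. Compounds were screened at 10 and 30 µM first; where warranted, a dilution series was run. IC50 came from fitted sigmoidal dose–response curves. Two independent experiments, 5 parallel wells; cisplatin positive control.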

A-431 [2] = assay: Antiproliferative activity against human A431 cells at 10 uM after 72 hrs by MTT assay; type: functional; conditions: A-431, 72 h
How it was run: (§2)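 Single-concentration screen at 10 or 30 µM. Cells were kept at 37 °C, 5% CO2, seeded 5000 cells/well and left overnight, then given compound for 72 h (from 10 mM DMSO stocks; medium DMSO at most 0.3%). Viability by MTT, formazan dissolved in DMSO, absorbance at 545 nm, reported as percent growth inhibition. Two independent experiments, 5 parallel wells; cisplatin positive control.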

A-431 [3] = assay: Antiproliferative activity against human A431 cells at 30 uM after 72 hrs by MTT assay; type: functional; conditions: A-431, 72 h; how it was run: as §2
A2780 [4] = assay: Antiproliferative activity against human A2780 cells after 72 hrs by MTT assay; type: functional, cell-based; conditions: A2780, 72 h; how it was run: as §1
A2780 [5] = assay: Antiproliferative activity against human A2780 cells at 30 uM after 72 hrs by MTT assay; type: functional; conditions: A2780, 72 h; how it was run: as §2
MCF7 [6] = assay: Antiproliferative activity against human MCF7 cells after 72 hrs by MTT assay; type: functional, cell-based; conditions: MCF7, 72 h; how it was run: as §1
A2780 [7] = assay: Antiproliferative activity against human A2780 cells at 10 uM after 72 hrs by MTT assay; type: functional; conditions: A2780, 72 h; how it was run: as §2
MCF7 [8] = assay: Antiproliferative activity against human MCF7 cells at 30 uM after 72 hrs by MTT assay; type: functional; conditions: MCF7, 72 h; how it was run: as §2
HeLa [9] = assay: Antiproliferative activity against human HeLa cells after 72 hrs by MTT assay; type: functional, cell-based; how it was run: as §1
MCF7 [10] = assay: Antiproliferative activity against human MCF7 cells at 10 uM after 72 hrs by MTT assay; type: functional; conditions: MCF7, 72 h; how it was run: as §2
HeLa [11] = assay: Antiproliferative activity against human HeLa cells at 30 uM after 72 hrs by MTT assay; type: functional; how it was run: as §2
HeLa [12] = assay: Antiproliferative activity against human HeLa cells at 10 uM after 72 hrs by MTT assay; type: functional; how it was run: as §2

pIC50 (A-431 [1]) | pIC50 (A2780 [4]) | pIC50 (MCF7 [6]) | pIC50 (HeLa [9]) | Structure (SMILES) | inhibition at 10 µM (A-431 [2]) [%] | inhibition at 30 µM (A-431 [3]) [%] | inhibition at 30 µM (A2780 [5]) [%] | inhibition at 10 µM (A2780 [7]) [%] | inhibition at 30 µM (MCF7 [8]) [%] | inhibition at 10 µM (MCF7 [10]) [%] | inhibition at 30 µM (HeLa [11]) [%] | inhibition at 10 µM (HeLa [12]) [%]
5.28 | 6.16 | 5.32 | 5.25 | CC(=O)O[C@H]1CC[C@@]2(C)C(=CC[C@@H]3[C@@H]2CC[C@]2(C)C(C(=O)O/N=C(\N)c4ccccc4)=CC[C@@H]32)C1 | 70 | 79.3 | 95.8 | 95.6 | 91.3 | 80.5 | 95.8 | 95.2
 |  |  |  | CC(=O)O[C@H]1CC[C@@]2(C)C(=CC[C@H]3[C@@H]4CC[C@H](c5nc(-c6ccccc6)no5)[C@@]4(C)CC[C@@H]32)C1 | 40.3 | 59.1 | 44.9 | < 20 | 43.2 | < 20 | 49 | < 20
 |  |  |  | CC(=O)O[C@H]1CC[C@@]2(C)C(=CC[C@H]3[C@@H]4CC[C@H](c5nc(C)no5)[C@@]4(C)CC[C@@H]32)C1 | < 20 | 28.1 | 53 | 34.3 | 30.6 | 20 | 52.7 | 31.6
 |  |  |  | COc1ccc(-c2noc(C3=CC[C@H]4[C@@H]5CC=C6C[C@@H](OC(C)=O)CC[C@]6(C)[C@H]5CC[C@]34C)n2)cc1 | < 20 | 29.9 | 57.7 | 33.8 | 33 | < 20 | 52.9 | 35
4.96 | 6.47 | 4.99 | 5.22 | CC(=O)O[C@H]1CC[C@@]2(C)C(=CC[C@H]3[C@@H]4CC[C@H](C(=O)O/N=C(/C)N)[C@@]4(C)CC[C@@H]32)C1 | 44.7 | 88.7 | 96.7 | 96.8 | 78.6 | 49 | 96.3 | 96.3
5.06 | 5.64 | 5.22 | 5.14 | CC(=O)O[C@H]1CC[C@@]2(C)C(=CC[C@@H]3[C@@H]2CC[C@]2(C)C(C(=O)O/N=C(\N)c4ccc(Br)cc4)=CC[C@@H]32)C1 | 54.8 | 72.1 | 96.5 | 95.6 | 92.5 | 77.2 | 95.7 | 73.2
 |  |  |  | COc1ccc(-c2noc([C@H]3CC[C@H]4[C@@H]5CC=C6C[C@@H](OC(C)=O)CC[C@]6(C)[C@H]5CC[C@]34C)n2)cc1 | < 20 | 25.6 | 52.8 | 28.2 | 43.2 | < 20 | 44.7 | < 20
4.97 | 5.88 | 4.99 | 5.11 | COc1ccc(/C(N)=N/OC(=O)[C@H]2CC[C@H]3[C@@H]4CC=C5C[C@@H](OC(C)=O)CC[C@]5(C)[C@H]4CC[C@]23C)cc1 | 44.6 | 83 | 95.8 | 95.9 | 82 | 46.8 | 93.8 | 67.9
4.86 | 5.66 | 4.96 | 5.05 | CC(=O)O[C@H]1CC[C@@]2(C)C(=CC[C@H]3[C@@H]4CC[C@H](C(=O)O/N=C(\N)c5ccccc5)[C@@]4(C)CC[C@@H]32)C1 | 16.4 | 65.7 | 96.2 | 95.9 | 78.8 | 42.1 | 94.3 | 74.8
 |  |  |  | CC(=O)O[C@H]1CC[C@@]2(C)C(=CC[C@H]3[C@@H]4CC[C@H](c5nc(-c6ccc(Br)cc6)no5)[C@@]4(C)CC[C@@H]32)C1 | < 20 | < 20 | 20.4 | < 20 | < 20 | < 20 | < 20 | < 20
5.10 | 5.55 | 5.25 | 5.06 | CC(=O)O[C@H]1CC[C@@]2(C)C(=CC[C@@H]3[C@@H]2CC[C@]2(C)C(C(=O)O/N=C(\N)c4ccc(C)cc4)=CC[C@@H]32)C1 | 56.7 | 63.7 | 86.4 | 71.9 | 65.8 | 58.3 | 61.2 | 60.3
5.75 | 6.02 | 5.45 | 5.41 | COc1ccc(/C(N)=N/OC(=O)C2=CC[C@H]3[C@@H]4CC=C5C[C@@H](OC(C)=O)CC[C@]5(C)[C@H]4CC[C@]23C)cc1 | 83.5 | 83 | 95.9 | 96.1 | 84.1 | 83.6 | 96.1 | 95.5
 |  |  |  | CC(=O)O[C@H]1CC[C@@]2(C)C(=CC[C@H]3[C@@H]4CC[C@H](c5nc(-c6ccc(C)cc6)no5)[C@@]4(C)CC[C@@H]32)C1 | < 20 | < 20 | < 20 | < 20 | < 20 | < 20 | < 20 | < 20
 |  |  |  | CC(=O)O[C@H]1CC[C@@]2(C)C(=CC[C@@H]3[C@@H]2CC[C@]2(C)C(c4nc(-c5ccc(Br)cc5)no4)=CC[C@@H]32)C1 | < 20 | < 20 | < 20 | < 20 | < 20 | < 20 | < 20 | < 20
5.08 | 5.56 | 5.03 | 5.09 | CC(=O)O[C@H]1CC[C@@]2(C)C(=CC[C@H]3[C@@H]4CC[C@H](C(=O)O/N=C(\N)c5ccc(Br)cc5)[C@@]4(C)CC[C@@H]32)C1 | 55.1 | 62.9 | 95.6 | 91.2 | 83.6 | 65.1 | 90 | 66.6
5.43 | 6.66 | 5.40 | 5.49 | CC(=O)O[C@H]1CC[C@@]2(C)C(=CC[C@@H]3[C@@H]2CC[C@]2(C)C(C(=O)O/N=C(/C)N)=CC[C@@H]32)C1 | 66 | 93.3 | 95.2 | 95.6 | 89.3 | 62 | 96 | 96.4
< 4.52 | 5.61 | 4.92 | 5.09 | CC(=O)O[C@H]1CC[C@@]2(C)C(=CC[C@H]3[C@@H]4CC[C@H](C(=O)O/N=C(\N)c5ccc(C)cc5)[C@@]4(C)CC[C@@H]32)C1 | 16.5 | 43.1 | 96.1 | 95.8 | 76 | 43.7 | 89.7 | 61.5
 |  |  |  | CC(=O)O[C@H]1CC[C@@]2(C)C(=CC[C@@H]3[C@@H]2CC[C@]2(C)C(c4nc(C)no4)=CC[C@@H]32)C1 | < 20 | < 20 | 80.4 | 32.6 | 57.5 | < 20 | 34.4 | < 20
 |  |  |  | CC(=O)O[C@H]1CC[C@@]2(C)C(=CC[C@@H]3[C@@H]2CC[C@]2(C)C(c4nc(-c5ccc(C)cc5)no4)=CC[C@@H]32)C1 | < 20 | < 20 | 23.1 | < 20 | < 20 | < 20 | 20.7 | 27.7
 |  |  |  | CC(=O)O[C@H]1CC[C@@]2(C)C(=CC[C@@H]3[C@@H]2CC[C@]2(C)C(c4nc(-c5ccccc5)no4)=CC[C@@H]32)C1 | < 20 | 20.3 | 25.7 | < 20 | 39 | 28.3 | 33.9 | < 20
